# ChEMBL document CHEMBL1126631, “Synthesis and biological activities of angiotensin II, Sarilesin, and Sarmesin analogues containing Aze or Pip at position 7” (J Med Chem, 1993)
# What was measured:
# Angiotensin II receptor = biological target: T1, Angiotensin II receptor (Rattus norvegicus, UniProt P29089+P25095+P35351); experiment: Antagonistic activity (pA2) was determined as the negative logarithm of the concentration required to reduce the response to an EC50 dose of ANG II to the response to half the EC50.; assay type: functional
# T1 sequence (P29089 whole entry): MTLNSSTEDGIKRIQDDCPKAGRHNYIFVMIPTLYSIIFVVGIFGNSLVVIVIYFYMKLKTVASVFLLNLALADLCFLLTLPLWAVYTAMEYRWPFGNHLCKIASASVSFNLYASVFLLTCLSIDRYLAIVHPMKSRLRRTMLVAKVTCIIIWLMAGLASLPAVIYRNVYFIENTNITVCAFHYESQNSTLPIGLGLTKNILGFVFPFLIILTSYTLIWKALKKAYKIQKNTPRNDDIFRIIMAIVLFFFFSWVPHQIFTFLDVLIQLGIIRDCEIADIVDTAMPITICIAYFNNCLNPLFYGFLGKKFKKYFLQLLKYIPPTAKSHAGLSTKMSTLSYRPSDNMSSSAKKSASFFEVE
# T1 sequence (P25095 whole entry): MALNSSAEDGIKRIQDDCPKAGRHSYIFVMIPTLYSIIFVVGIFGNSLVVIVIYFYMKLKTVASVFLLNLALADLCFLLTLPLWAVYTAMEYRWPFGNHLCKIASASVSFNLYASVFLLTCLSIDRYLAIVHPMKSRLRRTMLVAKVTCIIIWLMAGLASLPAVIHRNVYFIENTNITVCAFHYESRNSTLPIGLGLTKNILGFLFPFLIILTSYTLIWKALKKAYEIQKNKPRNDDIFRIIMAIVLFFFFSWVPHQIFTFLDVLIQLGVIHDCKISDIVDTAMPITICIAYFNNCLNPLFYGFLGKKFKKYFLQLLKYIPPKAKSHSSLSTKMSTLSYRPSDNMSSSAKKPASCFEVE
# T1 sequence (P35351 whole entry): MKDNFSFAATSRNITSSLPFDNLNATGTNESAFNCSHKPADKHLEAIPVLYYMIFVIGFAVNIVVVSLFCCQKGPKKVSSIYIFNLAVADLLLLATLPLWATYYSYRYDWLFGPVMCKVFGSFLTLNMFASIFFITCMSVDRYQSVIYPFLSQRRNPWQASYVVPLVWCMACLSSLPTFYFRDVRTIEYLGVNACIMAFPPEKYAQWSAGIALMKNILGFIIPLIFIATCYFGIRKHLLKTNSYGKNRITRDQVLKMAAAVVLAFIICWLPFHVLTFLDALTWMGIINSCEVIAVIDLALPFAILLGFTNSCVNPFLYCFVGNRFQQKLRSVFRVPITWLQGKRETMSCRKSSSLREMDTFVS
# Procedure, shortened: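 Isolated uterine horns (defatted) from diethylstilbestrol-primed virgin Sprague–Dawley rats (150–250 g), held under 1-g tension in a 3-mL bath of 150 mM NaCl, 5.6 mM KCl, 0.18 mM NaHCO3, 1.4 mM glucose, pH 7.0, oxygenated. Isotonic contractions recorded. Human ANGII as standard; values are means of the stated number of experiments.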
# [1] = biological target: Angiotensin II receptor (Rattus norvegicus) (UniProt P29089+P25095+P35351); experiment: Evaluated for its agonistic activity using rat uterus bioassay in Dawley rats (% of ANG II); assay type: functional, tissue-based
# Procedure, shortened: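 Defatted uterine horns from diethylstilbestrol-primed virgin Sprague–Dawley rats (150–250 g), suspended under 1-g tension in a 3-mL oxygenated bath (150 mM NaCl, 5.6 mM KCl, 0.18 mM NaHCO3, 1.4 mM glucose, pH 7.0). Isotonic contractions recorded; activity found by matching the response to an equivalent human ANGII response. Values are means of the stated number of experiments.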
SMILES,pA2 (Angiotensin II receptor),Agonist activity [1]
CC[C@H](C)[C@H](NC(=O)[C@@H]1CCN1C(=O)[C@H](Cc1c[nH]cn1)NC(=O)[C@@H](NC(=O)[C@H](Cc1ccc(O)cc1)NC(=O)[C@@H](NC(=O)[C@H](CCCN=C(N)N)NC(=O)CNC)C(C)C)[C@@H](C)CC)C(=O)O,7.9,–
CC[C@H](C)[C@H](NC(=O)[C@H](Cc1ccc(OC)cc1)NC(=O)[C@@H](NC(=O)[C@H](CCCN=C(N)N)NC(=O)CNC)C(C)C)C(=O)N[C@@H](Cc1c[nH]cn1)C(=O)N1CC[C@H]1C(=O)N[C@@H](Cc1ccccc1)C(=O)O,7.4,–
CC[C@H](C)[C@H](NC(=O)[C@H](Cc1ccc(O)cc1)NC(=O)[C@@H](NC(=O)[C@@H](N)CCCN=C(N)N)C(C)C)C(=O)N[C@@H](Cc1c[nH]cn1)C(=O)N1CCC1C(=O)N[C@@H](Cc1ccccc1)C(=O)O (stereo not given in full),–,35
CC[C@@H](C)[C@H](NC(=O)C1CCN1C(=O)[C@H](Cc1c[nH]cn1)NC(=O)[C@@H](NC(=O)[C@H](Cc1ccc(O)cc1)NC(=O)[C@@H](NC(=O)[C@H](CCCN=C(N)N)NC(=O)CNC)C(C)C)[C@@H](C)CC)C(=O)O (stereo not given in full),–,< 0.1
CC[C@@H](C)[C@H](NC(=O)[C@H]1CCCCN1C(=O)[C@H](Cc1c[nH]cn1)NC(=O)[C@@H](NC(=O)[C@H](Cc1ccc(O)cc1)NC(=O)[C@@H](NC(=O)[C@H](CCCN=C(N)N)NC(=O)CNC)C(C)C)[C@@H](C)CC)C(=O)O,–,< 0.1
CC[C@H](C)[C@H](NC(=O)[C@@H]1CCCN1C(=O)[C@H](Cc1c[nH]cn1)NC(=O)[C@@H](NC(=O)[C@H](Cc1ccc(O)cc1)NC(=O)[C@@H](NC(=O)[C@H](CCCN=C(N)N)NC(=O)CNC)C(C)C)[C@@H](C)CC)C(=O)O,–,0.1
CC[C@@H](C)[C@H](NC(=O)[C@H]1CCCCN1C(=O)[C@H](Cc1c[nH]cn1)NC(=O)[C@@H](NC(=O)[C@H](Cc1ccc(O)cc1)NC(=O)[C@@H](NC(=O)[C@H](CCCN=C(N)N)NC(=O)C(C)(C)N)C(C)C)[C@@H](C)CC)C(=O)O,–,< 0.1
CC[C@H](C)[C@H](NC(=O)[C@H](Cc1ccc(OC)cc1)NC(=O)[C@@H](NC(=O)[C@@H](N)CCCN=C(N)N)C(C)C)C(=O)N[C@@H](Cc1c[nH]cn1)C(=O)N1CCCC[C@H]1C(=O)N[C@@H](Cc1ccccc1)C(=O)O,< 5,–
CC[C@H](C)[C@H](NC(=O)[C@H](Cc1ccc(O)cc1)NC(=O)[C@@H](NC(=O)[C@H](CCCN=C(N)N)NC(=O)C(C)(C)N)C(C)C)C(=O)N[C@@H](Cc1c[nH]cn1)C(=O)N1CCCC[C@@H]1C(=O)N[C@@H](Cc1ccccc1)C(=O)O,–,65
CC[C@H](C)[C@H](NC(=O)[C@H](Cc1ccc(O)cc1)NC(=O)[C@@H](NC(=O)[C@H](CCCN=C(N)N)NC(=O)CNC)C(C)C)C(=O)N[C@@H](Cc1c[nH]cn1)C(=O)N1CCC1C(=O)N[C@@H](Cc1ccccc1)C(=O)O (stereo not given in full),–,98
CC[C@H](C)[C@H](NC(=O)[C@@H]1CCCCN1C(=O)[C@H](Cc1c[nH]cn1)NC(=O)[C@@H](NC(=O)[C@H](Cc1ccc(O)cc1)NC(=O)[C@@H](NC(=O)[C@H](CCCN=C(N)N)NC(=O)CNC)C(C)C)[C@@H](C)CC)C(=O)O,8.3,–
CC[C@@H](C)[C@H](NC(=O)C1CCN1C(=O)[C@H](Cc1c[nH]cn1)NC(=O)[C@@H](NC(=O)[C@H](Cc1ccc(O)cc1)NC(=O)[C@@H](NC(=O)[C@H](CCCN=C(N)N)NC(=O)C(C)(C)N)C(C)C)[C@@H](C)CC)C(=O)O (stereo not given in full),–,< 0.1
CC[C@H](C)[C@H](NC(=O)[C@@H]1CCN1C(=O)[C@H](Cc1c[nH]cn1)NC(=O)[C@@H](NC(=O)[C@H](Cc1ccc(O)cc1)NC(=O)[C@@H](NC(=O)[C@H](CCCN=C(N)N)NC(=O)C(C)(C)N)C(C)C)[C@@H](C)CC)C(=O)O,7.1,–

# Further lines, results first:
pA2 (Angiotensin II receptor),Agonist activity [1],SMILES
7.7,–,CC[C@H](C)[C@H](NC(=O)[C@H](Cc1ccc(OC)cc1)NC(=O)[C@@H](NC(=O)[C@H](CCCN=C(N)N)NC(=O)CNC)C(C)C)C(=O)N[C@@H](Cc1c[nH]cn1)C(=O)N1CCC[C@H]1C(=O)N[C@@H](Cc1ccccc1)C(=O)O
–,160,CC[C@H](C)[C@H](NC(=O)[C@H](Cc1ccc(O)cc1)NC(=O)[C@@H](NC(=O)[C@H](CCCN=C(N)N)NC(=O)CNC)C(C)C)C(=O)N[C@@H](Cc1c[nH]cn1)C(=O)N1CCC[C@H]1C(=O)N[C@@H](Cc1ccccc1)C(=O)O
–,34,CC[C@H](C)[C@H](NC(=O)[C@H](Cc1ccc(O)cc1)NC(=O)[C@@H](NC(=O)[C@H](CCCN=C(N)N)NC(=O)C(C)(C)N)C(C)C)C(=O)N[C@@H](Cc1c[nH]cn1)C(=O)N1CCC1C(=O)N[C@@H](Cc1ccccc1)C(=O)O (stereo not given in full)
6.5,–,CC[C@H](C)[C@H](NC(=O)[C@H](Cc1ccc(OC)cc1)NC(=O)[C@@H](NC(=O)[C@H](CCCN=C(N)N)NC(=O)CNC)C(C)C)C(=O)N[C@@H](Cc1c[nH]cn1)C(=O)N1CCCC[C@H]1C(=O)N[C@@H](Cc1ccccc1)C(=O)O
7.6,–,CC[C@H](C)[C@H](NC(=O)[C@@H]1CCCCN1C(=O)[C@H](Cc1c[nH]cn1)NC(=O)[C@@H](NC(=O)[C@H](Cc1ccc(O)cc1)NC(=O)[C@@H](NC(=O)[C@H](CCCN=C(N)N)NC(=O)C(C)(C)N)C(C)C)[C@@H](C)CC)C(=O)O
–,184,CC[C@H](C)[C@H](NC(=O)[C@H](Cc1ccc(O)cc1)NC(=O)[C@@H](NC(=O)[C@H](CCCN=C(N)N)NC(=O)CNC)C(C)C)C(=O)N[C@@H](Cc1c[nH]cn1)C(=O)N1CCCC[C@@H]1C(=O)N[C@@H](Cc1ccccc1)C(=O)O
< 5,–,CC[C@H](C)[C@H](NC(=O)[C@H](Cc1ccc(OC)cc1)NC(=O)[C@@H](NC(=O)[C@@H](N)CCCN=C(N)N)C(C)C)C(=O)N[C@@H](Cc1c[nH]cn1)C(=O)N1CC[C@H]1C(=O)N[C@@H](Cc1ccccc1)C(=O)O
